{"source": "ChEMBL document CHEMBL3272259", "about": "“Nitroimidazoles with antibacterial activity against Neisseria gonorrhoeae” (1977)", "key": {"[1]": {"tested_on": "Pentatrichomonas hominis", "assay": "Antibacterial activity against Pentatrichomonas hominis ATCC 30000 after 48 hrs by ten-fold serial dilution method", "assay_type": "functional", "details": "ATCC 30000, 48 h", "method_in_brief": "(§1)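 Trichomonads were cultured in Diamond medium with 5% serum and incubated 48 h at 37 °C. Cultures were examined microscopically for motile cells, and the MIC (µg/mL) is the lowest concentration giving no motile organisms.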"}, "[2]": {"tested_on": "Bacteroides fragilis", "assay": "Antibacterial activity against Bacteroides fragilis ATCC 23745 after 24 hrs by ten-fold serial dilution method", "assay_type": "functional", "details": "ATCC 23745, 24 h", "method_in_brief": "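Grown in Fluid Thioglycollate Broth and incubated 24 h at 37 °C. Growth was read by eye, and the MIC (µg/mL) is the lowest concentration that prevented visible growth.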"}, "[3]": {"tested_on": "Clostridium perfringens", "assay": "Antibacterial activity against Clostridium perfringens ATCC 13124 after 24 hrs by ten-fold serial dilution method", "assay_type": "functional", "details": "ATCC 13124, 24 h", "method_in_brief": "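Grown in Fluid Thioglycollate Broth and incubated 24 h at 37 °C. Growth was checked by eye after incubation. MIC was taken as the lowest concentration, in μg/mL, that prevented visible growth.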"}, "[4]": {"tested_on": "Trichomonas vaginalis", "assay": "Antibacterial activity against Trichomonas vaginalis ATCC 30001 after 48 hrs by ten-fold serial dilution method", "assay_type": "functional", "details": "ATCC 30001, 48 h", "method_in_brief": "as §1"}, "[5]": {"tested_on": "Candida albicans", "assay": "Antifungal activity against Candida albicans", "assay_type": "functional, organism-based"}, "[6]": {"tested_on": "Tritrichomonas foetus", "assay": "Antibacterial activity against Tritrichomonas foetus 1002-96-27 after 48 hrs by ten-fold serial dilution method", "assay_type": "functional", "details": "1002-96-27, 48 h", "method_in_brief": "as §1"}, "[7]": {"tested_on": "Neisseria gonorrhoeae", "assay": "Antibacterial activity against Neisseria gonorrhoeae ATCC 19424 after 48 hrs by ten-fold serial dilution method", "assay_type": "functional", "details": "ATCC 19424, 48 h", "method_in_brief": "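Tested on chocolate agar made from GC agar base with hemoglobin and Supplement C, incubated 48 h at 37 °C. Plates were checked visually, and the MIC (µg/mL) is the lowest concentration with no visible growth.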"}}, "note": "Calls of active or inactive are those of the source. No cut-off for these calls is given here.", "data": [{"smiles": "Cn1c([N+](=O)[O-])cnc1[S+]([O-])CCCCCCCCCCC(=O)O", "note": "(configuration not stated)", "values": [{"measurement": "MIC", "setting": "[1]", "result": 100, "unit": "µg/mL"}, {"measurement": "MIC", "setting": "[2]", "result": "> 100", "unit": "µg/mL"}, {"measurement": "MIC", "setting": "[3]", "result": "> 100", "unit": "µg/mL"}, {"measurement": "MIC", "setting": "[4]", "result": 10, "unit": "µg/mL"}, {"measurement": "Activity", "setting": "[5]", "result": "inactive"}, {"measurement": "MIC", "setting": "[6]", "result": 100, "unit": "µg/mL"}, {"measurement": "MIC", "setting": "[7]", "result": 100, "unit": "µg/mL"}]}, {"smiles": "Cn1c([N+](=O)[O-])cnc1SCCCCCCCOc1ccccc1[N+](=O)[O-]", "values": [{"measurement": "MIC", "setting": "[1]", "result": 100, "unit": "µg/mL"}, {"measurement": "MIC", "setting": "[2]", "result": "> 100", "unit": "µg/mL"}, {"measurement": "MIC", "setting": "[3]", "result": "> 100", "unit": "µg/mL"}, {"measurement": "MIC", "setting": "[4]", "result": 100, "unit": "µg/mL"}, {"measurement": "Activity", "setting": "[5]", "result": "inactive"}, {"measurement": "MIC", "setting": "[6]", "result": 100, "unit": "µg/mL"}, {"measurement": "MIC", "setting": "[7]", "result": "> 100", "unit": "µg/mL"}]}, {"smiles": "Cc1ncc([N+](=O)[O-])n1CCO", "note": "[METRONIDAZOLE]", "values": [{"measurement": "MIC", "setting": "[1]", "result": 1, "unit": "µg/mL"}, {"measurement": "MIC", "setting": "[2]", "result": 1, "unit": "µg/mL"}, {"measurement": "MIC", "setting": "[3]", "result": 10, "unit": "µg/mL"}, {"measurement": "MIC", "setting": "[4]", "result": 10, "unit": "µg/mL"}, {"measurement": "Activity", "setting": "[5]", "result": "inactive"}, {"measurement": "MIC", "setting": "[6]", "result": 1, "unit": "µg/mL"}, {"measurement": "MIC", "setting": "[7]", "result": "> 100", "unit": "µg/mL"}]}, {"smiles": "CCOC(=O)c1ccc(OCCCCCCCCCCSc2ncc([N+](=O)[O-])n2C)c([N+](=O)[O-])c1", "values": [{"measurement": "MIC", "setting": "[1]", "result": 10, "unit": "µg/mL"}, {"measurement": "MIC", "setting": "[2]", "result": 10, "unit": "µg/mL"}, {"measurement": "MIC", "setting": "[3]", "result": "> 100", "unit": "µg/mL"}, {"measurement": "MIC", "setting": "[4]", "result": 10, "unit": "µg/mL"}, {"measurement": "Activity", "setting": "[5]", "result": "inactive"}, {"measurement": "MIC", "setting": "[6]", "result": 10, "unit": "µg/mL"}, {"measurement": "MIC", "setting": "[7]", "result": "> 100", "unit": "µg/mL"}]}, {"smiles": "Cn1c([N+](=O)[O-])cnc1SCCCCCCCC(=O)O", "values": [{"measurement": "MIC", "setting": "[1]", "result": 1, "unit": "µg/mL"}, {"measurement": "MIC", "setting": "[2]", "result": 10, "unit": "µg/mL"}, {"measurement": "MIC", "setting": "[3]", "result": 0.1, "unit": "µg/mL"}, {"measurement": "MIC", "setting": "[4]", "result": 1, "unit": "µg/mL"}, {"measurement": "Activity", "setting": "[5]", "result": "inactive"}, {"measurement": "MIC", "setting": "[6]", "result": 1, "unit": "µg/mL"}, {"measurement": "MIC", "setting": "[7]", "result": 0.1, "unit": "µg/mL"}]}, {"smiles": "Br.Cn1ccnc1SCCOc1ccc([N+](=O)[O-])cc1", "values": [{"measurement": "MIC", "setting": "[1]", "result": "> 100", "unit": "µg/mL"}, {"measurement": "MIC", "setting": "[2]", "result": "> 100", "unit": "µg/mL"}, {"measurement": "MIC", "setting": "[3]", "result": "> 100", "unit": "µg/mL"}, {"measurement": "MIC", "setting": "[4]", "result": "> 100", "unit": "µg/mL"}, {"measurement": "Activity", "setting": "[5]", "result": "inactive"}, {"measurement": "MIC", "setting": "[6]", "result": "> 100", "unit": "µg/mL"}, {"measurement": "MIC", "setting": "[7]", "result": 100, "unit": "µg/mL"}]}]}
